# Experimental data from ChEMBL document CHEMBL5038571, “Design and Synthesis of EZH2-Based PROTACs to Degrade the PRC2 Complex for Targeting the Noncatalytic Activity of EZH2” (J Med Chem, 2021).
# Activity calls are given as the source filed them. The calls are words filed in the database; no cut-off is given here.
# How the values were obtained:
# [1] = biological target: T1, Protein cereblon/Histone-lysine N-methyltransferase EZH2 (Homo sapiens) (UniProt Q15910+Q96SW2); experiment: PROTAC activity at CRBN E3 ligase/EZH2 in PRC2 complex in human LNCaP cells assessed as induction of EZH2 degradation by measuring reduction in EZH2 protein level at 1 uM incubated for 48 hrs by Western blot analysis; format: cell-based
# T1 sequence (Q15910 whole entry, looked up): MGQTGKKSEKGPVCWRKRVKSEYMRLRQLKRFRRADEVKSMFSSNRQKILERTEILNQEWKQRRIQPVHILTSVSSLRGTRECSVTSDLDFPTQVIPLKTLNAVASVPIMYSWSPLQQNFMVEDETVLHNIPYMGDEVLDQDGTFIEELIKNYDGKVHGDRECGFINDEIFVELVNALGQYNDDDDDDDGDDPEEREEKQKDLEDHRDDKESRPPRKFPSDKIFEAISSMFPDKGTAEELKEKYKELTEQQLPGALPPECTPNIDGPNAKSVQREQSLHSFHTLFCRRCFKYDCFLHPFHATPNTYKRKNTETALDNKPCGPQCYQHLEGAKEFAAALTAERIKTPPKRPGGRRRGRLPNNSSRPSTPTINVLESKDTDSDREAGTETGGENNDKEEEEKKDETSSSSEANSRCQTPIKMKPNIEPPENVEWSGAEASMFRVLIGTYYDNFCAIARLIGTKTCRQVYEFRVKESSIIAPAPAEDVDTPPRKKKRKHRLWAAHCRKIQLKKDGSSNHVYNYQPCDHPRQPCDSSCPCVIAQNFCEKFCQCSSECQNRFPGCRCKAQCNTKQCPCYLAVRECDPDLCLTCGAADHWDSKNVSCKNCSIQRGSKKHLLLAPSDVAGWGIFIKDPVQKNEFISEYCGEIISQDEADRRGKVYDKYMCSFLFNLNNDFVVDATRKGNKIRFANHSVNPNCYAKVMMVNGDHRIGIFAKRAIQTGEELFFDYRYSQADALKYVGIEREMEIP
# T1 sequence (Q96SW2 whole entry, looked up): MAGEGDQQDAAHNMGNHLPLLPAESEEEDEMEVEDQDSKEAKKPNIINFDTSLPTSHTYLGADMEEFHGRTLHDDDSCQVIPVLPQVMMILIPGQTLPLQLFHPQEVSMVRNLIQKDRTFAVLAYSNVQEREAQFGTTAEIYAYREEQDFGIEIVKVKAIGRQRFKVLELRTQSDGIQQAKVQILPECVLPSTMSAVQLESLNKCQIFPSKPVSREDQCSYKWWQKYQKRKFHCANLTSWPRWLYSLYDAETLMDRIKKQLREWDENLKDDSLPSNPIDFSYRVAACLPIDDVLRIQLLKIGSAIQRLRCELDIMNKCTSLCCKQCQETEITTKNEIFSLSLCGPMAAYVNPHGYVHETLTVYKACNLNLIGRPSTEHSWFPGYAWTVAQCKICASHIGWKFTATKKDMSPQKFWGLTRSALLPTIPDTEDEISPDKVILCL
# Procedure, shortened: (§1)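 Cancer cell lines exposed to 1 μM compound for 48 h. Lysates immunoblotted (SDS-PAGE, nitrocellulose, 5% milk block, primary antibody overnight at 4 °C) for EZH2, SUZ12, EED, RbAp48 and H3K27me3. Bands quantified by densitometry and normalized to GAPDH.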
# A549 [2] = experiment: Downregulation of CEP76 mRNA expression in human A549 cells at 10 uM incubated for 48 hrs by qRT-PCR analysis; format: functional, cell-based
# Procedure, shortened: (§2)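 Cells treated 48 h. Total RNA extracted with Trizol, reverse-transcribed, and SYBR RT-qPCR run: 95 °C 30 s, then 40 cycles of 95 °C 6 s and 60 °C 20 s. mRNA normalized to the DMSO-treated group. Mean SD of three independent experiments, t-test versus DMSO.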
# [3] = biological target: T1, Protein cereblon/Histone-lysine N-methyltransferase EZH2 (Homo sapiens); experiment: PROTAC activity at CRBN E3 ligase/EZH2 in PRC2 complex in human DU-145 cells assessed as induction of EZH2 degradation by measuring reduction in EZH2 protein level at 1 uM incubated for 48 hrs by Western blot analysis; format: cell-based; procedure, shortened: as §1
# A549 [4] = experiment: Downregulation of CENPK mRNA expression in human A549 cells at 10 uM incubated for 48 hrs by qRT-PCR analysis; format: functional, cell-based; procedure, shortened: as §2
# WSUDLCL2 [5] = experiment: Inhibition of PRC2 in human WSUDLCL2 cells assessed as suppression H3K27 trimethylation at 10 uM incubated for 48 hrs by Western blot analysis; format: cell-based
# Procedure, shortened: (§3)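 Lysates run on SDS-PAGE and transferred to nitrocellulose. Membranes blocked with 5% skim milk for 2 h, primary antibody applied overnight at 4 °C, then secondary antibody and chemiluminescent detection of histone H3 methylation marks.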
# WSUDLCL2 [6] = experiment: Inhibition of PRC2 in human WSUDLCL2 cells assessed as suppression H3K27 dimethylation incubated for 48 hrs by Western blot analysis; format: cell-based; procedure, shortened: as §3
# NCI-H1299 [7] = experiment: Downregulation of […] mRNA expression in human NCI-H1299 cells at 10 uM incubated for 48 hrs by qRT-PCR analysis; format: functional, cell-based; procedure, shortened: as §2
# [8] = biological target: T1, Protein cereblon/Histone-lysine N-methyltransferase EZH2 (Homo sapiens); experiment: PROTAC activity at CRBN E3 ligase/EZH2 in PRC2 complex in human SU-DHL-6 cells assessed as induction of SUZ12 degradation by measuring reduction in SUZ12 protein level at 1 uM incubated for 48 hrs by Western blot analysis; format: cell-based
# Procedure, shortened: (§4)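 Cells cultured in DMEM or RPMI 1640 with 10% FBS and 1% penicillin-streptomycin, 37 °C, 5% CO2; exposed to 1 μM compound for 48 h. Lysates run on SDS-PAGE and transferred to nitrocellulose. Blocked 2 h in 5% skim milk, primary antibody overnight at 4 °C, then secondary antibody. Chemiluminescent detection of PRC2 subunits and H3K27me3.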
# [9] = biological target: T1, Protein cereblon/Histone-lysine N-methyltransferase EZH2 (Homo sapiens); experiment: PROTAC activity at CRBN E3 ligase/EZH2 in PRC2 complex in human WSUDLCL2 cells assessed as downregulation of EED expression at 1 uM pretreated with GSK126 for 4 hrs followed by compound addition and measured after 48 hrs by Western blot analysis; format: cell-based
# Procedure, shortened: (§5)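 WSU-DLCL-2 cells pretreated 4 h with the named inhibitor, then compound added and incubated a further 48 h. EZH2, SUZ12, EED and RbAp48 measured by western blot (nitrocellulose transfer, skim-milk block, primary antibody overnight at 4 °C, chemiluminescent detection).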
# NCI-H1299 [10] = experiment: Downregulation of CENPK mRNA expression in human NCI-H1299 cells at 10 uM incubated for 48 hrs by qRT-PCR analysis; format: functional, cell-based; procedure, shortened: as §2
# A549 [11] = experiment: Upregulation of CDKN2A mRNA expression in human A549 cells at 5 uM incubated for 48 hrs by qRT-PCR analysis; format: functional, cell-based
# Procedure, shortened: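 A549 cells treated 48 h. Trizol RNA extraction, reverse transcription, SYBR qPCR (95 °C 30 s; 40 cycles of 95 °C 6 s, 60 °C 20 s). mRNA normalized to DMSO-treated cells; mean ± SD of three independent experiments.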
# [12] = biological target: T1, Protein cereblon/Histone-lysine N-methyltransferase EZH2 (Homo sapiens); experiment: PROTAC activity at CRBN E3 ligase/EZH2 in PRC2 complex in human WSUDLCL2 cells assessed as downregulation of SUZ12 expression at 1 uM pretreated with EED226 for 4 hrs followed by compound addition and measured after 48 hrs by Western blot analysis; format: cell-based; procedure, shortened: as §5
# [13] = biological target: T1, Protein cereblon/Histone-lysine N-methyltransferase EZH2 (Homo sapiens); experiment: PROTAC activity at CRBN E3 ligase/EZH2 in PRC2 complex in human WSUDLCL2 cells assessed as downregulation of EED expression at 1 uM pretreated with MLN4924 for 4 hrs followed by compound addition and measured after 48 hrs by Western blot analysis; format: cell-based; procedure, shortened: as §5
# [14] = biological target: T1, Protein cereblon/Histone-lysine N-methyltransferase EZH2 (Homo sapiens); experiment: PROTAC activity at CRBN E3 ligase/EZH2 in PRC2 complex in human WSUDLCL2 cells assessed as downregulation of SUZ12 expression at 1 uM pretreated with MG-132 for 4 hrs followed by compound addition and measured after 48 hrs by Western blot analysis; format: cell-based; procedure, shortened: as §5
# [15] = biological target: T1, Protein cereblon/Histone-lysine N-methyltransferase EZH2 (Homo sapiens); experiment: PROTAC activity at CRBN E3 ligase/EZH2 in PRC2 complex in human LNCaP cells assessed as induction of RbAp48 degradation by measuring reduction in RbAp48 protein level at 1 uM incubated for 48 hrs by Western blot analysis; format: cell-based; procedure, shortened: as §1
# NCI-H1299 [16] = experiment: Downregulation of CEP76 mRNA expression in human NCI-H1299 cells at 10 uM incubated for 48 hrs by qRT-PCR analysis; format: functional, cell-based; procedure, shortened: as §2
# [17] = biological target: T1, Protein cereblon/Histone-lysine N-methyltransferase EZH2 (Homo sapiens); experiment: PROTAC activity at CRBN E3 ligase/EZH2 in PRC2 complex in human SU-DHL-6 cells assessed as induction of EED degradation by measuring reduction in EED protein level at 1 uM incubated for 48 hrs by Western blot analysis; format: cell-based; procedure, shortened: as §4
# Pfeiffer = experiment: Upregulation of TNFRSF21 mRNA expression in human Pfeiffer cells at 1 uM incubated for 48 hrs by qRT-PCR analysis; format: functional, cell-based
# Procedure, shortened: (§6)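 WSU-DLCL-2 or Pfeiffer cells treated 48 h. Trizol RNA extraction, reverse transcription, SYBR qPCR (95 °C 30 s; 40 cycles of 95 °C 6 s, 60 °C 20 s). mRNA normalized to DMSO-treated cells; mean ± SD of three independent experiments, t-test.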
# [18] = biological target: T1, Protein cereblon/Histone-lysine N-methyltransferase EZH2 (Homo sapiens); experiment: PROTAC activity at CRBN E3 ligase/EZH2 in PRC2 complex in human WSUDLCL2 cells assessed as increase in SUZ12 ubiquitination at 1 uM measured after 48 hrs by co-immunoprecipitation assay; format: cell-based
# Procedure, shortened: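 WSU-DLCL-2 cells treated with 1 μM compound for 48 h and lysed in RIPA buffer. Lysates incubated with antibodies overnight at 4 °C, then 3 h with Protein G agarose beads at 4 °C. Proteins eluted in IP buffer and ubiquitination of the target probed by immunoblot.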
# [19] = biological target: T1, Protein cereblon/Histone-lysine N-methyltransferase EZH2 (Homo sapiens); experiment: PROTAC activity at CRBN E3 ligase/EZH2 in PRC2 complex in human WSUDLCL2 cells assessed as downregulation of RbAp48 expression at 1 uM pretreated with GSK126 for 4 hrs followed by compound addition and measured after 48 hrs by Western blot analysis; format: cell-based; procedure, shortened: as §5
# WSUDLCL2 [20] = experiment: Upregulation of TXINP mRNA expression in human WSUDLCL2 cells at 1 uM incubated for 48 hrs by qRT-PCR analysis; format: functional, cell-based; procedure, shortened: as §6
smiles,measurement,setting,value
CCN(c1cc(-c2ccc(CN3CCN(CCCCCCCOc4cccc5c4C(=O)N(C4CCC(=O)NC4=O)C5=O)CC3)cc2)cc(C(=O)NCc2c(C)cc(C)[nH]c2=O)c1C)C1CCOCC1 (stereo unspecified),Activity,[1],Active
same,Activity,A549 [2],Active
same,Activity,[3],Active
same,Activity,A549 [4],Active
same,inhibition,WSUDLCL2 [5],Active
same,inhibition,WSUDLCL2 [6],Dose-Dependent Effect
same,Activity,NCI-H1299 [7],Active
same,Activity,[8],Active
same,Activity,[9],inactive
same,Activity,NCI-H1299 [10],Active
same,Activity,A549 [11],Active
same,Activity,[12],Active
same,Activity,[13],inactive
same,Activity,[14],inactive
same,Activity,[15],Active
same,Activity,NCI-H1299 [16],Active
same,Activity,[17],Active
same,Activity,Pfeiffer,Active
same,Activity,[18],Active
same,Activity,[19],inactive
same,Activity,WSUDLCL2 [20],inactive
